Measurements taken from ChEMBL document CHEMBL1156228 (2010).
Several values for one entry are separate records, joined by “and”; a condition that tells them apart may be missing. Equal values may be shown once.

Experiments:
CHO = experiment: Antioxidant activity in CHO cells assessed as protection from H2O2-induced toxicity at 50 uM pretreated for 2 hrs before H2O2 challenge measured after 1 hr by MTT assay; format: functional, Cricetulus griseus
In short: (§1)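 Cells grown to 80% confluence at 37°C in 5% CO2, trypsinized and seeded at about 7,000 cells/well. After 24–48 h they were exposed to derivative for 2 h, then to H2O2 at 1 mM for 1 h. Viability was read by MTT-to-formazan conversion, with at least 6 repeats.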

[1] = Antioxidant activity assessed as superoxide radical-scavenging activity at 1 mM by EPR spectroscopy; format: functional
In short: (§2)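 Superoxide generated by xanthine (0.2 mM) plus xanthine oxidase (0.02 U/ml) in PBS pH 7.4 containing DEPMPO spin trap (1 mM) and DTPA (0.1 mM), with or without derivative. The DEPMPO-OOH adduct was measured by EPR and double-integrated. Signal is expressed as percent of the level without derivative.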

[2] = Antioxidant activity assessed as peroxyl radical-scavenging activity at 1 mM by EPR spectroscopy; format: functional
In short: (§3)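 Alkylperoxyl radicals generated by thermolysis of 2,2-azobis-2-amidinopropane dihydrochloride (25 mM) in aerobic PBS at 37°C. EPR run in PBS pH 7.4 with DEPMPO (1 mM) and DTPA (0.1 mM), with or without derivative. The DEPMPO-OOR adduct was quantified by double integration and expressed as percent of the untreated level.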

[3] = Antioxidant activity in HSMC assessed as protection from H2O2-induced toxicity at 50 uM pretreated for 2 hrs before H2O2 challenge measured after 1 hr by MTT assay; format: functional, Homo sapiens; in short: as §1
[4] = Antioxidant activity assessed as superoxide radical-scavenging activity at 100 uM by EPR spectroscopy; format: functional; in short: as §2
[5] = Antioxidant activity assessed as peroxyl radical-scavenging activity at 100 uM by EPR spectroscopy; format: functional; in short: as §3

Compound	Activity (CHO)	Activity [1]	Activity [2]	Activity [3]	Activity [4]	Activity [5]
COc1ccc(CCN(C)CCCC(CNC(=O)C2=CC(C)(C)NC2(C)C)(c2ccc(OC)c(OC)c2)C(C)C)cc1OC (centres undefined)	53.5%	34.9%	84.1%	53.7%	–	–
COc1ccc(CCN(C)CCCC(CNC(=O)C2=C(C)C(C)(C)N(O)C2(C)C)(c2ccc(OC)c(OC)c2)C(C)C)cc1OC (centres undefined)	60%	100%	100%	39.7%	78.2%	100%
COc1ccc(CCN(C)CCCC(CNC(=O)CC2(C)CCC(C)(C)N2O)(c2ccc(OC)c(OC)c2)C(C)C)cc1OC (centres undefined)	54%	100%	100%	44%	70.7% and 78.1%	89.2%
COc1ccc(CCN(C)CCCC(CNC(=O)C2CC(C)(C)N(O)C2(C)C)(c2ccc(OC)c(OC)c2)C(C)C)cc1OC (centres undefined)	62.1%	100%	100%	40.2%	84.2%	98%
COc1ccc(CCN(C)CCCC(CNC(=O)C2=C(c3ccccc3)C(C)(C)N(O)C2(C)C)(c2ccc(OC)c(OC)c2)C(C)C)cc1OC (centres undefined)	68.3%	100%	100%	47.5%	79.3%	86.1%
COc1ccc(CCN(C)CCCC(CNC(=O)C2=CC(C)(C)N(C)C2(C)C)(c2ccc(OC)c(OC)c2)C(C)C)cc1OC (centres undefined)	55.5%	60.7%	89.8%	48.7%	–	–
COc1ccc(CCN(C)CCCC(CNC(=O)C2=CC(C)(C)N(O)C2(C)C)(c2ccc(OC)c(OC)c2)C(C)C)cc1OC (centres undefined)	48.9%	55.2%	14.9%	59.1%	–	–
COc1ccc(CCN(C)CCCC(CNC(=O)C2CC(C)(C)N(O)C(C)(C)C2)(c2ccc(OC)c(OC)c2)C(C)C)cc1OC (centres undefined)	50.3%	100%	90.1%	40.2%	76.5%	–
COc1ccc(CCN(C)CCCC(CNCC2=CC(C)(C)N(O)C2(C)C)(c2ccc(OC)c(OC)c2)C(C)C)cc1OC (centres undefined)	63.6%	100%	100%	43.3%	88.5%	92.9%
COc1ccc(CCN(C)CCC[C@@](CNC(=O)C2=CC(C)(C)N(O)C(C)(C)C2)(c2ccc(OC)c(OC)c2)C(C)C)cc1OC	46.1%	100%	100%	33.1%	66.5%	91.4%
COc1ccc(CCN(C)CCCC(CNCC2=CC(C)(C)NC2(C)C)(c2ccc(OC)c(OC)c2)C(C)C)cc1OC (centres undefined)	71.2%	100%	100%	39.1%	73.8%	89.8%
